The values that follow come from ChEMBL document CHEMBL1914328, “Thiosemicarbazones derived from 1-indanones as new anti-Trypanosoma cruzi agents” (Bioorg Med Chem, 2011).

Data set [1] can be described thus: Toxicity in human erythrocytes assessed as hemolysis at 25 uM after 24 hrs by spectrophotometry. In kind it is cell-based, Erythrocyte. The conditions noted are these: read-out: Activity. The method in brief:
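Citrated human blood was washed repeatedly in ice-cold PBS and made into a 2% w/v suspension. It was mixed 1:1 with compound in PBS and incubated 24 h at 37 °C. Supernatant hemoglobin was read at 405 nm. Percent hemolysis = (A at 24 h − A at 0 h) / water-lysis A × 100. Water gave 100% lysis, PBS served as negative control. Run in quintuplicate.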

The subject of data set [2] is Trypanosoma cruzi. The data set can be described thus: Antitrypanosomal activity against Trypanosoma cruzi Tulahuen 2 epimastigotes assessed as inhibition of parasite growth at 25 uM after 5 days by spectrophotometric analysis. It is filed as functional. The conditions noted are these: Tulahuen 2, 120 h, read-out: GI. The method in brief: (§1)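 Tulahuen 2 epimastigotes were grown in BHI-Tryptose with 5% fetal calf serum at 28 °C, harvested in late log phase and seeded at 2 × 10^6/mL. Compound came from DMSO stock (final DMSO ≤1%, vehicle control). A590 was read at day 0 and day 5, and % inhibition was taken against the control. IC50 was the concentration halving control absorbance. Values are the mean of three experiments.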

For data set [3], the system named is Trypanosoma cruzi. The experiment in a line: Antitrypanosomal activity against Trypanosoma cruzi Tulahuen 2 epimastigotes assessed as inhibition of parasite growth after 5 days by spectrophotometric analysis. It is filed as functional, organism-based. The conditions noted are these: Tulahuen 2, 120 h. The method in brief:
as §1

Data set [4] in a line: Selectivity index, ratio of growth inhibition of Trypanosoma cruzi Tulahuen 2 epimastigotes at 25 uM to hemolysis of human erythrocytes at 25 uM. The method in brief:
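This is a ratio of two values. One is the % epimastigote growth inhibition (A590, day 5 versus day 0, against a DMSO control). The other is the % erythrocyte lysis (A405 after 24 h at 37 °C, relative to water lysis). Both are measured at the same compound concentration.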

The target in data set [5] is Cruzipain (Trypanosoma cruzi) (UniProt P25779). The data set can be described thus: Inhibition of Trypanosoma cruzi cruzipain using Z-Phe-Arg-AMC as substrate at 100 uM preincubated for 5 mins before substrate addition measured after 10 mins by spectrofluorometry. The method in brief:
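Cruzipain was preincubated 5 min at room temperature with compound in 50 mM PBS pH 7.3 or acetate buffer pH 5.3 containing 5 mM DTT. Z-Phe-Arg-AMC was then added. Fluorescence (ex 380/em 460 nm) was followed 10 min at room temperature. Final DMSO was ≤10%, the solvent-only control was used, and a reference thiosemicarbazone inhibitor was included. Values are means of at least three experiments.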

Usually IC50 stands for the concentration that inhibits the measured activity by half. The inhibition is the share of the control response that was lost under treatment. Lower therefore signals little suppression.

Sequence of Cruzipain (Trypanosoma cruzi) (P25779 123-467 limits assumed): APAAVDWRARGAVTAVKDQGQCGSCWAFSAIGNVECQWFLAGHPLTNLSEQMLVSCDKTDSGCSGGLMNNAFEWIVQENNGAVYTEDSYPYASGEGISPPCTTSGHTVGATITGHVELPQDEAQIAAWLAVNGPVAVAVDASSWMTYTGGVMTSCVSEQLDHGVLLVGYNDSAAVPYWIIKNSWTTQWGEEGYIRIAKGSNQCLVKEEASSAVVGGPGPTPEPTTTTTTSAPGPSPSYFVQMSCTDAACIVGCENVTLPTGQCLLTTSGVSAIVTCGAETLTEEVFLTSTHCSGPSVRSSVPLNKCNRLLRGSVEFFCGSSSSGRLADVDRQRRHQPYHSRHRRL

Consider `NC(=S)N/N=C1\CCc2cc(F)ccc21`, for which the hemolysis at 24 h, 25 µM in data set [1] was 0.2%. In addition, in the data set on Trypanosoma cruzi [2], the inhibition of growth at 25 µM came to 84.2%. Also, in the data set with Trypanosoma cruzi [3], the IC50 is 8.3 µM. Further, in data set [4], the Ratio was determined as 421.
As for `S=C(N/N=C1\CCc2ccccc21)Nc1ccc(Cl)cc1`, the hemolysis at 24 h, 25 µM in data set [1] stood at 0.1%. Moreover, the inhibition of growth at 25 µM in the data set with Trypanosoma cruzi [2] came to 50.8%. Moreover, in the data set on Trypanosoma cruzi [3], the IC50 came out at 25 µM. Also, the Ratio in data set [4] was 508.
The corresponding values for `NC(=S)N/N=C1\CCc2c1cccc2[N+](=O)[O-]` are 4.5%, 22%, more than 50 µM and 4.9.
As for `COc1cc2c(cc1OC)/C(=N/NC(N)=S)CC2`, the hemolysis at 24 h, 25 µM in data set [1] is 0.1%. The inhibition of growth at 25 µM with Trypanosoma cruzi [2] is 19%. The concentration for half-maximal inhibition (IC50) in the data set with Trypanosoma cruzi [3] is more than 50 µM. Besides, the Ratio in data set [4] is reported as 190. Besides, the inhibition in data set [5] is 1.7%.
Regarding `NC(=S)N/N=C1\CCc2ccc([N+](=O)[O-])cc21`, the hemolysis at 24 h, 25 µM in data set [1] is 0.1%. Further, in the data set with Trypanosoma cruzi [2], the inhibition of growth at 25 µM is 3.1%. In addition, the 50% inhibitory concentration (IC50) in the data set on Trypanosoma cruzi [3] was more than 50 µM. Moreover, the Ratio in data set [4] amounted to 310. Also, the inhibition in data set [5] was determined as 24%.
In data set [5], `CC/C(=N\N=C(\N)S)c1cccc(Br)c1` displayed an inhibition of 100%.
In the case of `Cc1cc(C)c2c(c1Br)CC/C2=N\NC(N)=S`, the hemolysis at 24 h, 25 µM in data set [1] is 7.7%. Further, the inhibition of growth at 25 µM with Trypanosoma cruzi [2] is 100%. Besides, the IC50 in the data set with Trypanosoma cruzi [3] was 5.7 µM. The Ratio in data set [4] amounted to 12.9.
For the molecule `COc1ccc2c(c1)CC/C2=N\NC(N)=S`, in data set [1], the hemolysis at 24 h, 25 µM was 0.8%. For the same molecule, the inhibition of growth at 25 µM with Trypanosoma cruzi [2] is 92.1%. Besides, the IC50 in the data set with Trypanosoma cruzi [3] was determined as 7.5 µM. For the same molecule, in data set [4], the Ratio is on record as 115.1.
For the molecule `NC(=S)N/N=C1\CCc2cc(Cl)ccc21`, the hemolysis at 24 h, 25 µM in data set [1] was found to be 0.1%. In the data set with Trypanosoma cruzi [2], the inhibition of growth at 25 µM amounted to 1.7%. The IC50 in the data set with Trypanosoma cruzi [3] is more than 50 µM. Also, in data set [4], the Ratio was 170.
Regarding `Cc1cc2c(c(C)c1Cl)CC/C2=N\NC(N)=S`, in data set [1], the hemolysis at 24 h, 25 µM amounted to 0.1%. In addition, the inhibition of growth at 25 µM in the data set with Trypanosoma cruzi [2] amounted to 83.7%. Also, in the data set on Trypanosoma cruzi [3], the IC50 came to 7.8 µM. Also, in data set [4], the Ratio turned out to be 837.
Consider `COc1ccc2c(c1OC)CC/C2=N\NC(N)=S`, for which the hemolysis at 24 h, 25 µM in data set [1] worked out at 0.1%. For the same molecule, in the data set on Trypanosoma cruzi [2], the inhibition of growth at 25 µM was 98.9%. Moreover, the IC50 in the data set on Trypanosoma cruzi [3] came to 1.8 µM. For the same molecule, in data set [4], the Ratio is reported as 989. For the same molecule, the inhibition in data set [5] came out at 61%.
Regarding `COc1cc2c(cc1OC)/C(=N/NC(=S)Nc1ccc(Cl)cc1)CC2`, the hemolysis at 24 h, 25 µM in data set [1] was found to be 0.1%. The inhibition of growth at 25 µM in the data set on Trypanosoma cruzi [2] is 77%. Moreover, the 50% inhibitory concentration (IC50) with Trypanosoma cruzi [3] is 1 µM. Also, in data set [4], the Ratio came to 770. The inhibition in data set [5] came out at 67%.
`Cc1cc(C)c2c(c1)CC/C2=N\NC(N)=S`: in data set [1], the hemolysis at 24 h, 25 µM amounted to 0.1%. Besides, in the data set with Trypanosoma cruzi [2], the inhibition of growth at 25 µM worked out at 66.5%. Further, the IC50 with Trypanosoma cruzi [3] turned out to be 4.3 µM. In addition, the Ratio in data set [4] came to 665.
The corresponding values for `Cc1cccc2c1CC/C2=N\NC(N)=S` are 0.1%, 98.5%, 4 µM and 985.
Take `Cc1ccc(NC(=S)N/N=C2\CCc3ccccc32)cc1`: the hemolysis at 24 h, 25 µM in data set [1] was 1.6%. Further, the inhibition of growth at 25 µM with Trypanosoma cruzi [2] came to 76%. Also, in the data set on Trypanosoma cruzi [3], the IC50 is 5.9 µM. In addition, in data set [4], the Ratio is 47.5.
In the case of `CC1CS(=O)(=O)CCN1/N=C/c1ccc([N+](=O)[O-])o1` (centres undefined) [NIFURTIMOX], the inhibition of growth at 25 µM in the data set with Trypanosoma cruzi [2] amounted to 100%.
In the case of `NC(=S)N/N=C1\CCc2cc(Br)ccc21`, in data set [1], the hemolysis at 24 h, 25 µM worked out at 2.4%. The inhibition of growth at 25 µM with Trypanosoma cruzi [2] is 98.8%. Also, the IC50 with Trypanosoma cruzi [3] is 2.3 µM. Also, the Ratio in data set [4] worked out at 41.2.
Turning to `NC(=S)N/N=C1\CCc2ccccc21`, the hemolysis at 24 h, 25 µM in data set [1] was 0.2%. Also, the inhibition of growth at 25 µM in the data set with Trypanosoma cruzi [2] turned out to be 80.8%. Besides, the IC50 with Trypanosoma cruzi [3] was found to be 18.6 µM. In addition, the Ratio in data set [4] is recorded as 404.
For `COc1cc2c(cc1OC)/C(=N/NC(=S)Nc1ccccc1)CC2`, the hemolysis at 24 h, 25 µM in data set [1] turned out to be 0.4%. The inhibition of growth at 25 µM in the data set on Trypanosoma cruzi [2] was determined as 67.5%. For the same molecule, the IC50 with Trypanosoma cruzi [3] turned out to be 1 µM. In addition, in data set [4], the Ratio came out at 168.8. For the same molecule, the inhibition in data set [5] was found to be 0%.
Consider `COc1cc2c(cc1OC)/C(=N/NC(=S)Nc1ccc(C)cc1)CC2`, for which, in data set [1], the hemolysis at 24 h, 25 µM stood at 4.2%. The inhibition of growth at 25 µM in the data set with Trypanosoma cruzi [2] is 77.7%. Moreover, the IC50 with Trypanosoma cruzi [3] turned out to be 3 µM. For the same molecule, the Ratio in data set [4] stood at 18.5.
With `COc1ccc2c(c1)/C(=N/NC(N)=S)CC2`, the hemolysis at 24 h, 25 µM in data set [1] stood at 7.5%. In the data set on Trypanosoma cruzi [2], the inhibition of growth at 25 µM came to 100%. Further, in the data set with Trypanosoma cruzi [3], the half-maximal inhibitory concentration (IC50) was 7.5 µM. Moreover, the Ratio in data set [4] came to 13.3. The same molecule registered an inhibition in data set [5] of 0%.
For `COc1cccc2c1CC/C2=N\NC(N)=S`, the hemolysis at 24 h, 25 µM in data set [1] worked out at 1%. For the same molecule, the inhibition of growth at 25 µM in the data set on Trypanosoma cruzi [2] is 84.2%. In addition, in the data set on Trypanosoma cruzi [3], the concentration for half-maximal inhibition (IC50) worked out at 6.2 µM. The Ratio in data set [4] was 84.2. The same molecule showed an inhibition in data set [5] of 9.8%.
On to `Cc1cc(Br)c(C)c2c1/C(=N/NC(N)=S)CC2`, for which the hemolysis at 24 h, 25 µM in data set [1] was 2.4%. In addition, the inhibition of growth at 25 µM in the data set on Trypanosoma cruzi [2] is 51%. The IC50 in the data set with Trypanosoma cruzi [3] was found to be 25 µM. Besides, the Ratio in data set [4] stood at 21.2.
The corresponding values for `Cc1cc2c(c(C)c1Cl)/C(=N/NC(N)=S)CC2` are 2.8%, 14.4%, more than 50 µM and 5.1.
In the case of `C[C@@H]1[C@H](O)[C@@H](C)/C=C/C=C/C=C/C=C/C=C/C=C/C=C/[C@H](O[C@@H]2O[C@H](C)[C@@H](O)[C@H](N)[C@@H]2O)C[C@@H]2O[C@](O)(C[C@@H](O)C[C@@H](O)[C@H](O)CC[C@@H](O)C[C@@H](O)CC(=O)O[C@H]1C)C[C@H](O)[C@H]2C(=O)O` [AMPHOTERICIN B], in data set [1], the hemolysis at 24 h, 25 µM was 100%. Also, the inhibition of growth at 25 µM with Trypanosoma cruzi [2] amounted to 100%. Further, the IC50 with Trypanosoma cruzi [3] turned out to be 0.152 µM. Also, the Ratio in data set [4] is given as 1.
As to `S=C(N/N=C1\CCc2ccccc21)Nc1ccccc1`, in data set [1], the hemolysis at 24 h, 25 µM was 2.7%. In addition, the inhibition of growth at 25 µM in the data set on Trypanosoma cruzi [2] was 69.6%. In the data set on Trypanosoma cruzi [3], the IC50 is 7.7 µM. The Ratio in data set [4] is 25.8.
In the case of `Cc1ccc2c(c1)CC/C2=N\NC(N)=S`, the hemolysis at 24 h, 25 µM in data set [1] is 0.5%. In addition, in the data set with Trypanosoma cruzi [2], the inhibition of growth at 25 µM was determined as 100%. Further, the IC50 with Trypanosoma cruzi [3] turned out to be 3.6 µM. Further, the Ratio in data set [4] came out at 200.
